Reference: ChEMBL document CHEMBL4406804, “Discovery of a Potent Steroidal Glucocorticoid Receptor Antagonist with Enhanced Selectivity against the Progesterone and Androgen Receptors (OP-3633)” (J Med Chem, 2019)
≈ marks a conversion by molar mass, not a printed value. Calls of active or inactive are those of the source. No cut-off for these calls is given here.

Assays:
Progesterone receptor = molecular target: T1, Progesterone receptor (Homo sapiens, UniProt P06401); assay: Antagonist activity at human progesterone receptor expressed in CHO-K1 cells harboring firefly luciferase gene after 20 hrs by One-Glo luciferase reporter gene assay; format: cell-based
T1 sequence (P06401 whole entry): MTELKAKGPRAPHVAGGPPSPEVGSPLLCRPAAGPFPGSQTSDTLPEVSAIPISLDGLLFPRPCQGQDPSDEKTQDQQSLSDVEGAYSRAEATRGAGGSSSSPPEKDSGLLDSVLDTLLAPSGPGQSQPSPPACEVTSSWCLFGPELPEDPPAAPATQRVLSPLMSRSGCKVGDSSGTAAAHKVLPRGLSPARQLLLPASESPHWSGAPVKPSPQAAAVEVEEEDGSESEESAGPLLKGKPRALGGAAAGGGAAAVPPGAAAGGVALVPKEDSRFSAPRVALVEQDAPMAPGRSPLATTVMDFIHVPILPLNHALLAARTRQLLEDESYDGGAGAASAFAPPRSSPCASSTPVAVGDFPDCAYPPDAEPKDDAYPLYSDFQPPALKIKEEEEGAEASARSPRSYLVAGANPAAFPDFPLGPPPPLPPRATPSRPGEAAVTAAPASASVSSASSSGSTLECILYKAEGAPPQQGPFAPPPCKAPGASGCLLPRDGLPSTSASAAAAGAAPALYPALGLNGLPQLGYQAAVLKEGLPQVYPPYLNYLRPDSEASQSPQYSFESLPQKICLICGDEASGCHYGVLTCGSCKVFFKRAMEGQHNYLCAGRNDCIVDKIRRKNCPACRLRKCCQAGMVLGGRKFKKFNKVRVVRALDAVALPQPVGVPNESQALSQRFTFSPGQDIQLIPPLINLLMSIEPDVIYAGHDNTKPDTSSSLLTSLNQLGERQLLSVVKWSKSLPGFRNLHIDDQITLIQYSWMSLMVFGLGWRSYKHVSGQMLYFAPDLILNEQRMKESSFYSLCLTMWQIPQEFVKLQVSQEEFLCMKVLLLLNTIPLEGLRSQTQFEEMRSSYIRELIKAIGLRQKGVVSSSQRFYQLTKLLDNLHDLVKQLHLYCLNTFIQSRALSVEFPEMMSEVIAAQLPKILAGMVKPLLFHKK
How it was run: (§1)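 Cell-based luciferase reporter assays for GR, AR and PR, run in agonist and antagonist modes. Potency and Emax are averages of at least two determinations, reported with SD.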

Androgen receptor [1] = molecular target: T2, Androgen receptor (Homo sapiens, UniProt P10275); assay: Antagonist activity at human androgen receptor in human LNCAP cells harboring firefly luciferase gene after 20 hrs by One-Glo luciferase reporter gene assay; format: cell-based; how it was run: as §1
T2 sequence (P10275 whole entry): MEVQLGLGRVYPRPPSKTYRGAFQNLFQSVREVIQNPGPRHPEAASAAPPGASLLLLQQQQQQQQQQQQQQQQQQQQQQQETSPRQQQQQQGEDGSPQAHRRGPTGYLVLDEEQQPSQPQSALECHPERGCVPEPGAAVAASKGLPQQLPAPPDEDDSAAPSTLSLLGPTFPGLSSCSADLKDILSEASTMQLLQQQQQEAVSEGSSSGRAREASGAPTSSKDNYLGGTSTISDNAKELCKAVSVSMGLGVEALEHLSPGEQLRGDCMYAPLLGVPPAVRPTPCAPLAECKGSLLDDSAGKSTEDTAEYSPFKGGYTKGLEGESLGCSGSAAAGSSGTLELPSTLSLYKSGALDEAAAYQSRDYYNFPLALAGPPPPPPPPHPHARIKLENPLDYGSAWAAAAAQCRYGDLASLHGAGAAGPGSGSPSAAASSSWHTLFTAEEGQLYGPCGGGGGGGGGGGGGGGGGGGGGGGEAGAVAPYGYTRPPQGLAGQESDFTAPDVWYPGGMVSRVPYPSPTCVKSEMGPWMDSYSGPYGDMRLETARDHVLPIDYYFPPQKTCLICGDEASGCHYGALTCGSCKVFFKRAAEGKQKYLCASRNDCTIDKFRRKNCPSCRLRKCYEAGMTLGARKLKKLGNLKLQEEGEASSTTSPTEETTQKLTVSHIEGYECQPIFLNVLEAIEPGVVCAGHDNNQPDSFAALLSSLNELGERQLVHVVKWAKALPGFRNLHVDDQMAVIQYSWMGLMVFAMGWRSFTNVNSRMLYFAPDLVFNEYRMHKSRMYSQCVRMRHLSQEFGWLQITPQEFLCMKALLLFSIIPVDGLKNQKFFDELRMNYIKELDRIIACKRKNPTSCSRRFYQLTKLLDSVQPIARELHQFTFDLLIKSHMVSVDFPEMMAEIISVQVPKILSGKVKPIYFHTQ

[2] = molecular target: T3, Progesterone receptor (Homo sapiens) (UniProt P06401); assay: Agonist activity at human progesterone receptor expressed in CHO-K1 cells harboring firefly luciferase gene after 20 hrs by One-Glo luciferase reporter gene assay; format: cell-based; how it was run: as §1
T3 sequence (whole entry): T1 sequence (P06401 whole entry)

Homo sapiens = species: Homo sapiens; assay: Selectivity ratio, ratio of IC50 for human androgen receptor in human LNCAP cells to IC50 for human glucocorticoid receptor expressed in CHO-K1 cells harboring firefly luciferase gene; format: cell-based
[3] = molecular target: T4, Glucocorticoid receptor (Homo sapiens) (UniProt P04150); assay: Antagonist activity at human glucocorticoid receptor expressed in CHO-K1 cells harboring firefly luciferase gene assessed as inhibition of glucocorticoid receptor activity at 0.01 to 10000 nM after 20 hrs by One-Glo luciferase reporter gene assay relative to mifepristone; format: cell-based; parameters: scale not given: the % may be the effect or the level left; how it was run: as §1
T4 sequence (whole entry): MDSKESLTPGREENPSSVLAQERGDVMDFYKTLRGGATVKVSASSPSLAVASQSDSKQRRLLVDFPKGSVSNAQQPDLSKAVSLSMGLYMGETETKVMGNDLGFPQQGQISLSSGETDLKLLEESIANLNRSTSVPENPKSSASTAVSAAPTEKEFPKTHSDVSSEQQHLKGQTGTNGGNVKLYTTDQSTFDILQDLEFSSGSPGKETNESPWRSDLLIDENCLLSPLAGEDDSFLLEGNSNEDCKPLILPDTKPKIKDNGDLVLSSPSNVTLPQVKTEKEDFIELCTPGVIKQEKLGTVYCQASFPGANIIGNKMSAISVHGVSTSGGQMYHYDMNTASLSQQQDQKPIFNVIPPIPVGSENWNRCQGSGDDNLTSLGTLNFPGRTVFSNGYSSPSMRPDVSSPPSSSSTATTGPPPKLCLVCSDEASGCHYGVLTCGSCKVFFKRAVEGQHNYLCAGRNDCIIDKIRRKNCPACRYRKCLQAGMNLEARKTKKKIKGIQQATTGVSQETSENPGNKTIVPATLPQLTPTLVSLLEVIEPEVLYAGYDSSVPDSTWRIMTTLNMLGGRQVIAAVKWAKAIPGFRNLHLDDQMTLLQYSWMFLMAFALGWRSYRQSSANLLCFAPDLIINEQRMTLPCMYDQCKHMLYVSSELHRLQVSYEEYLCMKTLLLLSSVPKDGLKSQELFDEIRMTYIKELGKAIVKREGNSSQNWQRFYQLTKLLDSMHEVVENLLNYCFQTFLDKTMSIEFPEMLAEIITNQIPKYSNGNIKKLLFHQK

Glucocorticoid receptor [4] = molecular target: T5, Glucocorticoid receptor (Homo sapiens, UniProt P04150); assay: Displacement of fluormone tracer from full length human recombinant glucocorticoid receptor expressed in baculovirus expression system incubated for 2 hrs by competitive fluorescence polarization binding assay
T5 sequence (P04150 whole entry): T4 sequence (whole entry)

Glucocorticoid receptor [5] = molecular target: T5, Glucocorticoid receptor; assay: Antagonist activity at human glucocorticoid receptor expressed in CHO-K1 cells assessed as inhibition of glucocorticoid receptor-dexamethasone coactivator protein-protein interaction incubated for 24 hrs by bioluminescence assay; format: cell-based
Androgen receptor [6] = molecular target: T2, Androgen receptor; assay: Agonist activity at human androgen receptor in human LNCAP cells harboring firefly luciferase gene after 20 hrs by One-Glo luciferase reporter gene assay; format: cell-based
Glucocorticoid receptor [7] = molecular target: T5, Glucocorticoid receptor; assay: Antagonist activity at human glucocorticoid receptor expressed in CHO-K1 cells harboring firefly luciferase gene after 20 hrs by One-Glo luciferase reporter gene assay; format: cell-based
Androgen receptor [8] = molecular target: T2, Androgen receptor; assay: Agonist activity at human androgen receptor in human LNCAP cells harboring firefly luciferase gene after 20 hrs by One-Glo luciferase reporter gene assay relative to mifepristone; format: cell-based; how it was run: as §1
CYP3A4 = CYP3A4 (Homo sapiens, UniProt P08684); assay: Inhibition of CYP3A4 (unknown origin) at 10 uM using midazolam as substrate relative to control; format: ADME; conditions: probe midazolam
CYP2C8 = molecular target: T6, CYP2C8 (Homo sapiens, UniProt P10632); assay: Inhibition of CYP2C8 (unknown origin) at 10 uM using paclitaxel as substrate relative to control; format: ADME; conditions: probe paclitaxel
T6 sequence (P10632 whole entry): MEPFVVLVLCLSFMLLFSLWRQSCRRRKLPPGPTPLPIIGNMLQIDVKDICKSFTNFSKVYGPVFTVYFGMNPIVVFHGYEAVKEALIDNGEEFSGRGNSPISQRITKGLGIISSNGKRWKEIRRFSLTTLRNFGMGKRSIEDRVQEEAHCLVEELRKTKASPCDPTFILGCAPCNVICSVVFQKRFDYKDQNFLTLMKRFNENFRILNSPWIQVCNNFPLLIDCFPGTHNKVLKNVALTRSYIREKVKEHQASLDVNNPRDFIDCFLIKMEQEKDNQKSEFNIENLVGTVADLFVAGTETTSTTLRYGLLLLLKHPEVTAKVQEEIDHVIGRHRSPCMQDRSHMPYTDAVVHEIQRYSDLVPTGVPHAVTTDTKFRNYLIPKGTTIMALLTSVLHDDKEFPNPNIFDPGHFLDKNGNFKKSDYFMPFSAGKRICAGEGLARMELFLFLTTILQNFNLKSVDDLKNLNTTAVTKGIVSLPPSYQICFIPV

[9] = Solubility of compound in fasted state simulated gastric fluid at pH 1.2; format: physicochemical
[10] = Solubility of compound in PBS at pH 7.4; format: physicochemical
[11] = Solubility of compound in fasted state simulated intestinal fluid at pH 6.5; format: physicochemical

Chain of CYP3A4 (P08684 whole entry): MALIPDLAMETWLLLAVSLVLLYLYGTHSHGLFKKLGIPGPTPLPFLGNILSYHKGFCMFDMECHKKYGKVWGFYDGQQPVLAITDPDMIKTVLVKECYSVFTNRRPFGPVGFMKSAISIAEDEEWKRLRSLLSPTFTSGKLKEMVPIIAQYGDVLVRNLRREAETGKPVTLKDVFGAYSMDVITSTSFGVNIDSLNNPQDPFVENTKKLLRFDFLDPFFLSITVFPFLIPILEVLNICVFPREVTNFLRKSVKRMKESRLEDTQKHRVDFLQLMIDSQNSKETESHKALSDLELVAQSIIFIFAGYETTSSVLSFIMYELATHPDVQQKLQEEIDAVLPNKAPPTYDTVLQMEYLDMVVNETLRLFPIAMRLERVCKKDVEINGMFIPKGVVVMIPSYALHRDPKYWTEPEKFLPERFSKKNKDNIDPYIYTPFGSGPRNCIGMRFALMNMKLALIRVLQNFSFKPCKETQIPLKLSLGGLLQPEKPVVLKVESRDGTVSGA

SMILES	IC50 (Progesterone receptor)	IC50 (Androgen receptor [1])	agonist activity [2]	Ratio (Homo sapiens)	Activity [3]	IC50 (Glucocorticoid receptor [4])	IC50 (Glucocorticoid receptor [5])	EC50 (Androgen receptor [6])	IC50 (Glucocorticoid receptor [7])	Emax at 20 h (Androgen receptor [8])	inhibition at 10 µM (CYP3A4)	inhibition at 10 µM (CYP2C8)	solubility [9]	solubility [10]	solubility [11]
CN(C)c1ccc([C@H]2C[C@@]3(C)[C@@H](CC[C@@]3(O)C#CC(C)(C)C)[C@@H]3CCC4=CC(=O)CCC4=C32)cc1	14.4 nM	129 nM	inactive	10 to 30	100%	8 nM	7.5 nM								
CN(C)c1ccc([C@H]2C[C@@]3(C)[C@@H](CC[C@@]3(O)C#CC(C)(C)C)[C@@H]3CCC4=CC(=O)CC[C@@H]4[C@H]32)cc1	3.4 nM	165 nM	inactive	10 to 30	100%										
CC(C)(C)C#C[C@]1(O)CC[C@H]2[C@@H]3CCC4=CC(=O)CC[C@@H]4[C@H]3[C@@H](c3ccc(N4CCOCC4)cc3)C[C@@]21C	4.8 nM	208 nM	inactive	10 to 30	100%			> 2500 nM	10.3 nM	5.1%					
CN(C)c1ccc([C@H]2C[C@@]3(C)[C@@H](CC[C@@]3(O)C#CC(C)(C)C)[C@@H]3CCC4=CC(=O)CC[C@]4(C)[C@H]32)cc1	2490 nM	> 5000 nM	inactive	70	100%			> 2500 nM	33.6 nM	7.4%	71%	84%			
CN(C)c1ccc([C@H]2C[C@@]3(C)[C@@H](CC[C@@]3(O)C#CC3CC3)[C@@H]3CCC4=CC(=O)CC[C@]4(C)[C@H]32)cc1	1490 nM	1450 nM	inactive		100%			> 2500 nM	28.5 nM	5.4%	53%	70%			
CC(C)(C)C#C[C@]1(O)CC[C@H]2[C@@H]3CCC4=CC(=O)CC[C@@H]4[C@H]3[C@@H](c3ccc(N4CCN(S(C)(=O)=O)CC4)cc3)C[C@@]21C	4.6 nM	359 nM	inactive	10 to 30	100%			> 2500 nM	12.2 nM	18.1%					
CC#C[C@]1(O)CC[C@H]2[C@@H]3CCC4=CC(=O)CCC4=C3[C@@H](c3ccc(N(C)C)cc3)C[C@@]21C [MIFEPRISTONE]													> 1160 µM	3 µM (≈ 1.29 µg/mL)	5.4 µM (≈ 2.32 µg/mL)
